Compounds with a hit are over-represented: about 5.9% of the library has one in this group of screens.
Pf Dd2 inh: P. falciparum Dd2 growth inhibitors, primary screen, SYBR Green fluorescence, single dose replicates. activity change, % at 10 µM. 94,000 compounds, 2.3% hits. 72 h; hits give low values; in the data active = activity change below about -80%; inconclusive = no clear call, values can overlap the other calls
IDH1 R132H inh: inhibitors of IDH1 R132H reductase, primary screen, biochemical, plate reader, single point | inhibition, % at 10 µM | diaphorase/resazurin fluorescence, 60 min | 70,000 compounds, 0.18% hits | AID 624101, 2012 | Isocitrate dehydrogenase [NADP] cytoplasmic (Homo sapiens), O75874; in the data active = inhibition above about 34%; inconclusive = no clear call, values can overlap the other calls; inactive = below about 11%
Target sequence (O75874 whole entry R132H): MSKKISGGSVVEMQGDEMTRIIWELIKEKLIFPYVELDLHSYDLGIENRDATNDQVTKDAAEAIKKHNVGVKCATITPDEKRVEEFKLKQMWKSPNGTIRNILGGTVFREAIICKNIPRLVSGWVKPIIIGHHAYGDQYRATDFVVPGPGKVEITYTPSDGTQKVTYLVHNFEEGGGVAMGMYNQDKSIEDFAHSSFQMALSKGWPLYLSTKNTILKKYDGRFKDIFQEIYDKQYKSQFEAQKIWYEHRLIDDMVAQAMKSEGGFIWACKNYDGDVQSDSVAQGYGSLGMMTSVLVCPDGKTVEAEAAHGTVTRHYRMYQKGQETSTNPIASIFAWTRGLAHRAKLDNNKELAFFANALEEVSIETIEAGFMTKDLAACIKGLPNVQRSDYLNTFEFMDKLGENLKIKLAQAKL
T cruzi growth-1: T. cruzi intracellular proliferation inhibitors, primary screen, cell-based, beta-gal Tulahuen parasites, NIH3T3 host, luminescence. inhibition, % at 8.34 µM. 77,000 compounds, 5.9% hits. T. cruzi beta-gal in NIH3T3, GalScreen luminescence, 90 h. AID 624255, 2012;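 active = mean inhibition above about 93%, with at least 55% of replicates each passing it, limit read from the data, passing the limit was not always enough; inconclusive = only one of those two conditions holds; inactive = neither condition holds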
KDM4C inh: inhibitors of GASC-1 (KDM4C) histone demethylase, primary screen, biochemical, single concentration HTS; Lysine-specific demethylase 4C (Homo sapiens), Q9H3R0; GST-KDM4C 2-372, H3K9me3 peptide, LANCE TR-FRET; inhibition, % at 12.5 µM; 96,000 compounds, 0.15% hits;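 active = mean replicate inhibition above about 25%, with at least 55% of replicates also reaching it, limit read from the data, passing the limit was not always enough; inconclusive = only one of those two conditions met; inactive = neither condition met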
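Material: N-terminal GST-fused human GASC-1 (KDM4C) fragment, residues 2-372. Input: 10 nM enzyme. Incubation: enzyme reaction 30 min, then detection 60 min, both room temperature. Doses: one test concentration per compound. Read-out basis: inhibition from TR-FRET ratio decrease. Detection: LANCE TR-FRET, excitation 340 nm, emissions 618 and 671 nm.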
T cruzi growth-2: T. cruzi intracellular proliferation inhibitors, confirmation, cell-based, NIH3T3 host, beta-gal parasite, luminescence, cherry-pick. 5,600 compounds, 72% hits. inhibition, % at 8.35 µM. T. cruzi beta-gal in NIH3T3, GalScreen luminescence, 90 h. AID 651739, 2012. shares compounds with T cruzi growth-1;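 active = mean replicate inhibition above about 95% and at least 55% of replicates individually reaching it, limit read from the data; inconclusive = only one of the two criteria is met; inactive = neither criterion is met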
T cruzi growth-3: inhibitors of intracellular T. cruzi replication, confirmation, NIH3T3 host cells, beta-gal parasites, cherry-pick, set 2 | shares compounds with T cruzi growth-1 | T. cruzi beta-gal in NIH3T3, GalScreen luminescence, 90 h | inhibition, % at 2.09 µM | 5,600 compounds, 21% hits | AID 651740, 2012;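 active = mean inhibition above about 95%, with at least 55% of replicates also reaching it, limit read from the data; inconclusive = meets just one of the two conditions; inactive = meets neither condition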
3T3 cytotox: cytotoxicity in mouse NIH/3T3 fibroblasts, confirmation, cytotoxicity control for T. cruzi proliferation inhibitor project, cell-based, cherry-pick, single point; shares compounds with T cruzi growth-1; NIH/3T3 viability, CellTiter-Glo ATP luminescence, 90 h; cytotoxicity (signal decrease), % at 8.35 µM; 5,600 compounds, 14% hits; AID 651742, 2012;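 active = mean signal decrease across replicates above about 35% based on untreated-well scatter, with enough replicates individually passing, limit read from the data; inconclusive = no rule stated though some were filed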
3T3 cytotox 2: NIH/3T3 fibroblast cytotoxicity, confirmation, cytotoxicity control, cell-based, cherry-pick, single point, set 2 | shares compounds with T cruzi growth-1 | NIH/3T3 viability, CellTiter-Glo ATP luminescence, 90 h | inhibition, % at 24.9 µM | 5,600 compounds, 56% hits | AID 651744, 2012;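 active = mean loss of cell viability signal at or above a set limit, and enough replicates individually reaching it; inconclusive = meets only the mean limit or only the replicate share; inactive = meets neither condition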
A number is an active result; - = inactive; ? = inconclusive; . = no result given; + = active, no number; ! = not confirmed by another sample.

SMILES	Pf Dd2 inh	IDH1 R132H inh	T cruzi growth-1	KDM4C inh	T cruzi growth-2	T cruzi growth-3	3T3 cytotox	3T3 cytotox 2
COCC(=O)N1CCCCN2[C@@H](CO)[C@@H](c3ccc(-c4ccc(OC)cc4)cc3)[C@@H]2C1	-	.	103	-	-	-	-	-
C[C@@H]1CCCCO[C@@H](CN(C)Cc2ccc(C(F)(F)F)cc2)[C@H](C)CN([C@H](C)CO)C(=O)c2cc(NC(=O)c3ccncc3)ccc2O1	-	-	109.4	-	103.3	-	-	103.1
COc1ccc(NC(=O)N(C)C[C@@H]2Oc3cc(-c4ccc(C)cc4)ccc3S(=O)(=O)N([C@@H](C)CO)C[C@@H]2C)cc1	-87.4	-	103.7	-	114.6	-	?	42.5
Cc1nc2nc[nH]n2c(=O)c1NS(=O)(=O)c1ccc(C2CCCCC2)cc1	.	-	.	.	.	.	.	.
Cc1cc(N2CC(C)CC(C)C2)nc2ccc(NC(=O)CCC(=O)Nc3ccc(F)cc3Cl)cc12 (stereo unspecified)	.	-	.	.	.	.	.	.
CC(C)NC(=O)N(C)C[C@@H]1Oc2ncc(C#Cc3ccccc3F)cc2C(=O)N([C@@H](C)CO)C[C@H]1C	-	.	101.7	-	-	-	-	61.4
COC(=O)c1ccccc1NC(=O)CC(O)(C(F)(F)F)C(F)(F)F	.	-	.	.	.	.	.	.
C[C@H](C(=O)N(C)C[C@@H]1OCc2ccccc2-c2c(n(C)c3ccccc23)C(=O)N([C@H](C)CO)C[C@H]1C)c1ccccc1	-	.	.	-	.	.	.	.
C[C@H]1CN([C@@H](C)CO)C(=O)c2cc(C#Cc3ccccc3F)cnc2O[C@H]1CN(C)S(=O)(=O)c1ccccc1F	-	-	97!	-	107	-	60	40
O=C(Nc1ccc(F)cc1)N1CCCCN2[C@@H](CO)[C@@H](c3ccc(-c4ccncc4)cc3)[C@@H]2C1	-	.	-	-	.	.	.	.
COc1cccc(S(=O)(=O)N2CCCCN3[C@H](C2)[C@H](c2ccc(C4=CCCCC4)cc2)[C@@H]3CO)c1	-	.	-	-	.	.	.	.
COc1cccc(C#Cc2ccc([C@@H]3[C@@H](C#N)N(C(=O)C4CCCC4)[C@@H]3CO)cc2)c1	-	.	.	-	.	.	.	.
CC(=O)N1CCCCN2[C@@H](CO)[C@@H](c3ccc(C#Cc4ccccc4F)cc3)[C@@H]2C1	-	.	-	-	.	.	.	.
C[C@@H]1CCCCO[C@@H](CN(C)Cc2ccc3c(c2)OCO3)[C@@H](C)CN([C@H](C)CO)C(=O)c2cc(NC(=O)Nc3ccc(F)cc3)ccc2O1	-	-	96.9	-	113.8	-	-	-
O=C(C[C@H]1CC[C@H]2[C@@H](COC[C@H](O)CN2C(=O)Nc2ccc(Cl)c(Cl)c2)O1)NCc1ccc(Cl)cc1	-	.	?	-	-	-	-	102
COc1cccc(NC(=O)N2C[C@H](O)COC[C@H]3O[C@@H](CC(=O)NC4Cc5ccccc5C4)CC[C@@H]32)c1	-	.	109.3	-	-	-	-	-
C[C@@H]1CCCCO[C@H](CN(C)S(=O)(=O)c2cccs2)[C@@H](C)CN([C@@H](C)CO)C(=O)c2cc(NC(=O)Nc3ccccc3)ccc2O1	.	-	?	-	107	-	-	-
C[C@H](CO)N1C[C@H](C)[C@H](CN(C)S(=O)(=O)c2ccc(Cl)cc2)OCCCC[C@H](C)Oc2ccc(NS(=O)(=O)c3ccc(F)cc3)cc2C1=O	-	-	-	-	.	.	.	.
CCCNC(=O)N(C)C[C@@H]1Oc2cc(C#Cc3cccc(F)c3)ccc2S(=O)(=O)N([C@@H](C)CO)C[C@H]1C	-	-	108.0	-	99.9	-	53.8	66.9
N#Cc1ccc(-c2ccc([C@@H]3[C@H]4CN(S(=O)(=O)c5ccccc5)CCCCN4[C@H]3CO)cc2)cc1	-	.	100.8	-	103.3	-	-	28.9
CCc1ccccc1NC(=O)CCCN1C(=O)c2ccccc2C1=O	.	-	.	.	.	.	.	.
C[C@@H]1CCCCO[C@@H](CN(C)C(=O)Nc2ccc3c(c2)OCO3)[C@@H](C)CN([C@H](C)CO)C(=O)c2cc(NC(=O)CCCN(C)C)ccc2O1	-	.	111	-	?	-	-	-
Cc1noc(C)c1S(=O)(=O)Nc1ccc2c(c1)CC(=O)N([C@@H](C)CO)C[C@@H](C)[C@H](CN(C)Cc1ccc(Cl)c(Cl)c1)O2	-	-	-	-	.	.	.	.
CN(C)C(=O)c1ccc(-c2ccc([C@H]3[C@H](CO)N4CCCCN(C(=O)C5CC5)C[C@@H]34)cc2)cc1	-	.	?	-	100	-	-	-
CCCC#Cc1ccc2c(c1)O[C@H](CN(C)C(=O)C1CCC1)[C@H](C)CN([C@H](C)CO)S2(=O)=O	-	.	?	-	?	-	-	57.4
SMILES	Pf Dd2 inh	IDH1 R132H inh	T cruzi growth-1	KDM4C inh	T cruzi growth-2	T cruzi growth-3	3T3 cytotox	3T3 cytotox 2
COc1ccccc1C#Cc1ccc([C@H]2[C@@H](CO)N3CCCCN(C(=O)C4CCCC4)C[C@@H]23)cc1	-	.	118	.	101	105	?	71
C[C@H](CO)N1C[C@H](C)[C@H](CN(C)C)Oc2cc(C#CC3CCCCC3)ccc2S1(=O)=O	-	-	98	-	106	-	48	103
O=C1O[C@@H](c2ccccc2)[C@@H](c2ccccc2)N2[C@@H](c3ccc(O)cc3)[C@]3(C(=O)Nc4ccccc43)[C@@H](C(=O)N3CCN(c4ncccn4)CC3)[C@H]12	.	-	.	.	.	.	.	.
C/C=C/c1ccc2c(c1)O[C@@H](CN(C)Cc1ccccc1F)[C@@H](C)CN([C@H](C)CO)S2(=O)=O	-	-	119	-	105	-	-	105
CCCC#Cc1ccc2c(c1)O[C@@H](CN(C)Cc1cccnc1)[C@H](C)CN([C@@H](C)CO)S2(=O)=O	-	-	122	-	99	-	55	107
COc1ccc(CN2CCN(Cc3cccc(OC)c3OC)CC2)c(OC)c1	.	-	.	.	.	.	.	.
NC(=O)CSc1nnc(SCc2cccc3ccccc23)s1	.	-	.	.	.	.	.	.
COc1ccc(NC(=O)Nc2ccc3c(c2)[C@@H]2C[C@@H](CC(=O)NCCc4ccccc4)O[C@@H](CO)[C@@H]2O3)cc1	-	-	179	-	111	105	-	-

High-throughput results: PubChem BioAssay, Broad Institute
